These results are taken from PubChem BioAssay AID463079 (The Scripps Research Institute Molecular Screening Center, 2010).

Screen size: about 330,000 compounds; about 2,000 (0.61%) were called active. The sample holds actives, similar compounds and a random draw of the others, so the mix is not that of the screen.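 The calls were made as follows: active = inhibition above that plate's mean sample inhibition plus 3 SD (cut at about 26% in these data); inactive = the rest.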

This assay in a line: nonselective Gq signaling inhibition in CHO cells – cell-based, fluorescence, Fluo-8 calcium dye, counter-screen for OX1R antagonist project, primary screen (AID 463079).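 Also: 0% = ATP-challenged DMSO wells and 100% = DMSO wells without ATP.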 As to conditions: parental CHO-K1, ATP-induced calcium, Fluo-8 fluorescence; at 5.6 µM; active compounds read high. The method in brief:
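Measured by: calcium-sensitive Fluo-8 fluorescence / Test system: CHO parental line / Controls: ATP-challenged DMSO wells low, unchallenged DMSO wells high / Measure: % inhibition / Compound: single nominal dose of 5.6 µM per compound / Replicates: single well per compound, no replicates / Reagent: ATP as calcium-mobilizing challenge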
For the molecule `COc1ccc(-c2noc(CCC(=O)N3CCN(c4cccc(C)c4)CC3)n2)cc1`, the inhibition was -7.6% (inactive). As for `O=C1C=C(c2cccc(Cl)c2)C[C@@H](c2ccc(F)cc2)C1`, the figure is -24% (inactive). As for `COc1cc(OC)cc(C(=O)Nc2ccc(S(=O)(=O)Nc3cc(C)on3)cc2)c1`, the figure is -3.8% (inactive). The same measure for `CCC(=O)Nc1ccc(C(=O)CSc2nnc(CNc3ccc(Cl)cc3)o2)cc1OC`: 39.8% (active). On to `CC(=O)c1c(C)n(-c2ccc(N(C)C)cc2)c2ccc(OCC(N)=O)cc12`, for which the inhibition is -2.26% (inactive). `Cc1nc(-c2ccc(F)cc2)c(CC(=O)Nc2cccc(S(=O)(=O)N3CCOCC3)c2)s1`: the inhibition was -17.7% (inactive). As to `CCc1ccc(CN(C)C(=O)CCc2nnc(-c3ccc(-c4ccccc4)cc3)o2)nc1`, the inhibition was 2.52% (inactive). As for `O=c1cnnc(Nc2ccccc2)[nH]1`, the inhibition was -11.1% (inactive). As for `Cc1cc(N2C(=O)C(O)=C(C(=O)c3ccc(C)o3)C2c2ccc(OCc3ccccc3)cc2)no1` (stereo unspecified), the inhibition was -17.5% (inactive). Take `Cc1cccn2c(=O)c(/C=C(\C#N)C(N)=O)c(N3CCCCCC3)nc12`: the inhibition was -34.3% (inactive).

On to `Cc1ccc(CN(Cc2cccnc2)C(=S)Nc2cccc(Cl)c2C)cc1`, for which the inhibition is -2.11% (inactive). Consider `CCN(Cc1ccncc1)C(=O)c1cccc(S(=O)(=O)N2CCOCC2)c1`, for which the inhibition was -16.1% (inactive). Consider `COc1ccc(C(=O)Nc2cc(S(=O)(=O)N3CCCC3)ccc2Cl)cc1`, for which the inhibition is -15.8% (inactive).

As for `CC[C@]12c3[nH]c4cc(CCC(=O)N(C)C)ccc4c3CCN1C(=O)[C@@H](CC(=O)NCCCN(C)C)C[C@@H]2C(=O)N1CCN(C(=O)c2ccco2)CC1`, the inhibition is -12.2% (inactive).

For `Cc1nnc(C)c2c(C)n(N)c(C)c12`, the inhibition was 4.12% (inactive). Take `CCC(C(=O)Nc1ccc(C(C)C)cc1)c1ccccc1` (stereo unspecified): the inhibition was 54% (active).

In the case of `Cc1ccc(S(=O)(=O)N2[C@@H](c3cccc(Cl)c3)C(C(=O)O)=CC[C@H]2c2ccc(Cl)c(Cl)c2)cc1`, the inhibition was 36.9% (active). For `Cc1cc2oc(=O)cc(-c3ccccc3)c2c(C)c1-c1ccc(OC(F)(F)F)cc1`, the inhibition was -24% (inactive).

Turning to `CCOC(=O)C1=C(c2ccccc2)N=C2SCC(=O)N2C1c1ccc(O)c(OC)c1` (stereo unspecified), the inhibition was -27.1% (inactive). Consider `COc1ccc(C(=O)COC(=O)c2c(C)noc2C)cc1Cl`, for which the inhibition was -10.6% (inactive). Consider `CSc1nccc(NC(=O)c2ccc(C(C)(C)C)cc2)n1`, for which the inhibition was 33.6% (active).

Consider `CN(C)CCCNC(=S)N1CCN(c2nc(-c3ccccc3)cs2)CC1`, for which the inhibition is -5.41% (inactive). As for `Cc1cc(C(=O)NC2CCCc3c2cnn3-c2cccc(C)c2C)c(C)o1` (stereo unspecified), the figure is 2.39% (inactive). As for `O=C(Nc1ccc(C2CC2(Cl)Cl)cc1)c1cccc([N+](=O)[O-])c1` (stereo unspecified), the figure is 46.7% (active); as for `CC(C)=CCN1CCN(CCCc2ccccc2)CC1CCO` (stereo unspecified), -8.88% (inactive). For `COc1ccc(S(=O)(=O)N(C)CC(=O)N2CCCC2)cc1`, the inhibition was 0.64% (inactive).

For the molecule `CC(C)Cc1cc(C(=O)Nc2cc(Br)ccc2O)no1`, the inhibition was 43% (active).

For `O=C(COC(=O)[C@H](Cc1ccccc1)NC(=O)c1cccs1)Nc1cc(F)ccc1F`, the inhibition is -7.13% (inactive). On to `CC(=O)c1c(C)n(-c2ccc(C)cc2)c2ccc(O)cc12`, for which the inhibition is 81.6% (active).

For `C/C(=N\NC(=O)Cc1ccccc1[N+](=O)[O-])c1cccnc1`, the inhibition is -2.78% (inactive). Turning to `C[C@H](NC(=O)OC(C)(C)C)c1nnc(SCC(=O)Nc2ccc(Br)cc2)o1`, the inhibition was -14.8% (inactive). As for `COc1cc(SC#N)ccc1N=Cc1c(C)[nH]n(-c2ccc(C)cc2)c1=O`, the inhibition was 96.8% (active). With `CC1(C)Oc2ccc(C(=O)N3CCOCC3)cc2N(CC(=O)Nc2ccccc2)C1=O`, the inhibition was -10.5% (inactive).

With `CCCCSc1nnc2c(n1)OC=Nc1ccccc1-2`, the inhibition was -1.35% (inactive).

`CCN(CC)S(=O)(=O)c1ccc(N(C)CCc2ccc(OC)c(OC)c2)nc1`: the inhibition was -13.7% (inactive). The same measure for `COc1cc(OC)cc(-c2cc3ccc(F)cc3cn2)c1`: -22.7% (inactive). Regarding `COc1ccc(C(=O)NC2CC(C)(C)Cc3c2cnn3-c2ccccc2C)o1` (stereo unspecified), the inhibition is -22.6% (inactive). Consider `CNC(=O)NC(=O)CSc1nnc(-c2ccc(F)cc2)n1CC1CCCO1` (stereo unspecified), for which the inhibition was -7.71% (inactive). For the molecule `CN(C)/C=C(/C(=O)c1ccc(Cl)c(Cl)c1)c1nnnn1-c1ccccc1`, the inhibition was 4.24% (inactive). As to `C=CCOc1cccc(C2C(C(=O)c3ccc(C)o3)=C(O)C(=O)N2c2nnc(C)s2)c1` (stereo unspecified), the inhibition was 35.4% (active). Turning to `CC[C@]1(C(=O)OC)[C@H]2C(=O)N(Cc3ccccc3)C(=O)[C@H]2[C@H]2CN=C(SCc3ccccc3)N21`, the inhibition is -23.1% (inactive).

As for `CN1C(=O)c2cccc3c(N)ccc(c23)C1=O`, the inhibition is 49.2% (active).

As to `COc1cc(OC)cc(C(=O)NCC(=O)OCC(=O)NC(C)CCc2ccccc2)c1` (stereo unspecified), the inhibition is -9.76% (inactive).

For the molecule `Cc1cccc(C)c1NC(=O)CNC(=O)c1c(C)nn(-c2ccccc2)c1C`, the inhibition is 9.7% (inactive). Take `C=CCOC(=O)C1=C[C@H](c2ccc(Br)cc2)C[C@H](OCCCCO)O1`: the inhibition is -16.9% (inactive). The same measure for `O=c1c2ccccc2nc2n1C(CSc1ccc(F)cc1)CN2` (stereo unspecified): -3.49% (inactive); for `CC(C)CNC(=O)c1cc(-c2ccc(Br)cc2)on1`: -10.3% (inactive); for `CCCC(C)NC(=O)C1CCN(C(=O)C2CC(=O)N(c3ccc(C)cc3)C2)CC1` (stereo unspecified): -8.45% (inactive). With `COc1cccc(OC)c1C(=O)N1CCN(Cc2cccnc2)CC1`, the inhibition was 2.69% (inactive). As for `Cc1cc(Cl)c2oc(C(=O)N(C)C(C)c3ccccn3)c(C)c2c1` (stereo unspecified), the figure is -25.6% (inactive). The same measure for `NNC(=O)C1CC(O)CN1S(=O)(=O)c1ccc(Cl)cc1` (stereo unspecified): -12.3% (inactive). As for `Cc1ccc(-c2nc(COC(=O)c3c(C)noc3C)cs2)cc1`, the figure is 44.1% (active); as for `CCOC(=O)N1CCN(C(=O)c2ccc(S(=O)(=O)Nc3cccc(C(F)(F)F)c3)cc2)CC1`, 10.1% (inactive); as for `O=C(O)CN(Cc1ccco1)S(=O)(=O)c1ccccc1`, -6.05% (inactive). In the case of `O=C(Nc1ccc2c(c1)OCCO2)c1cnccn1`, the inhibition is -2.07% (inactive). As for `COC(=O)c1cc(Oc2ccc(S(=O)(=O)N3CCOCC3)cc2[N+](=O)[O-])cc(C(=O)OC)c1`, the inhibition is -3.52% (inactive).
